Tests used:
[1] = system: MCF-7; test: Antiproliferation assay; assay type: cell-based; conditions: Homo sapiens, MCF7, 24 h, read-out: IC50 = mean ± SD, MCF-7
How it was run: (§1)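 Cell lines were grown at 37 °C under 5% CO2 in their own media: A549 in DMEM/F12, H446 in RPMI 1640, and HeLa, MCF-7, L02 and BEAS-2B in high-glucose DMEM with L-glutamine, with 10% FBS and penicillin/streptomycin. Cells were seeded in 96-well plates and exposed to test compounds or reference agents at 37 °C for 24 h. CCK-8 was added for 2 h and absorbance read at 450 nm.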

[2] = system: Hela; test: Antiproliferation assay; assay type: cell-based; conditions: Homo sapiens, 24 h, read-out: IC50 = mean ± SD, Hela
How it was run: as §1

[3] = system: A549; test: Antiproliferation assay; assay type: cell-based; conditions: Homo sapiens, A549, 24 h, read-out: IC50 = mean ± SD, A549
How it was run: as §1

[4] = system: H446; test: Antiproliferation assay; assay type: cell-based; conditions: Homo sapiens, NCI-H446, 24 h, read-out: IC50 = mean ± SD, H446
How it was run: as §1

[5] = system: BEAS-2B; test: Antiproliferation assay; assay type: cell-based; conditions: Homo sapiens, 24 h, read-out: IC50 = mean ± SD, BEAS-2B
How it was run: as §1

[6] = system: L02; test: Antiproliferation assay; assay type: cell-based; conditions: Homo sapiens, L02, 24 h, read-out: IC50 = mean ± SD, L02
How it was run: as §1

[7] = system: PI3K/Akt pathway in A549 cells; test: Western blot of PI3K/Akt signalling pathway proteins; assay type: cell-based, human; conditions: A549, 1.0 µM, 24 h
How it was run: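 A549 cells were treated 24 h with test compound (0.1, 0.5, 1.0 or 2.0 µM), LY294002 (1.0 µM) or a reference agent (1.0 µM). Lysates were heat-denatured in non-reducing sample buffer and quantified by Bradford assay. 20 µg protein ran on 10% SDS-PAGE, transferred to PVDF and probed for PI3K, pPI3K, Akt and pAkt with GAPDH as loading control. Detection was by ECL with densitometry.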

Row | SMILES | IC50 [1] | IC50 [2] | IC50 [3] | IC50 [4] | IC50 [5] | IC50 [6] | pPI3K/PI3K and pAkt/Akt ratio [7]
1 | COc1cc([C@@H]2c3cc4c(cc3[C@H](OC(=O)CCCc3ccc(NS(=O)(=O)c5cccc([N+](=O)[O-])c5)cc3)[C@H]3COC(=O)[C@H]23)OCO4)cc(OC)c1OC [Compound E13, (5R,5aR,8aR,9R)-8-oxo-9-(3,4,5-trimethoxyphenyl)-5,5a,6,8,8a,9-hexahydrofuro [3′,4′:6,7]naphtho[2,3-d][1,3]dioxol-5-yl4-(4-((3-nitrophenyl)sulfonamido)phenyl)butanoate] | 42 ± 1.35 µM | 51.3 ± 1.15 µM | 4.94 ± 0.42 µM | 9.92 ± 0.92 µM | > 100 µM | 48.1 ± 1.09 µM | 
2 | COc1cc([C@@H]2c3cc4c(cc3[C@H](O)[C@H]3COC(=O)[C@H]23)OCO4)cc(OC)c1OC [PPT, Podophyllotoxin, reference compound] | 11.7 ± 0.45 µM | 15.3 ± 0.58 µM | 14.7 ± 1.14 µM | 3.69 ± 0.38 µM | 8.91 ± 0.72 µM | 9.42 ± 0.74 µM | 
3 | O=c1cc(N2CCOCC2)oc2c(-c3ccccc3)cccc12 [LY294002, reference compound] |  |  |  |  |  |  | notable reduction
4 | COc1cc([C@@H]2c3cc4c(cc3[C@H](OC(=O)CCCc3ccc(NS(=O)(=O)c5ccc(C)cc5)cc3)[C@H]3COC(=O)[C@H]23)OCO4)cc(OC)c1OC [Compound E12, (5R,5aR,8aR,9R)-8-oxo-9-(3,4,5-trimethoxyphenyl)-5,5a,6,8,8a,9-hexahydrofuro [3′,4′:6,7]naphtho[2,3-d][1,3]dioxol-5-yl4-(4-((4-methylphenyl)sulfonamido)phenyl)butanoate] | 36.8 ± 0.56 µM | 36.1 ± 1.49 µM | 27 ± 1.33 µM | 27.2 ± 2.06 µM | 79.3 ± 1.07 µM | > 100 µM | 
5 | COc1cc([C@@H]2c3cc4c(cc3[C@H](OC(=O)CCCc3ccc(NS(=O)(=O)c5cc([N+](=O)[O-])ccc5C)cc3)[C@H]3COC(=O)[C@H]23)OCO4)cc(OC)c1OC [Compound E15, (5R,5aR,8aR,9R)-8-oxo-9-(3,4,5-trimethoxyphenyl)-5,5a,6,8,8a,9-hexahydrofuro [3′,4′:6,7]naphtho[2,3-d][1,3]dioxol-5-yl4-(4-((2-methyl-5-nitrophenyl)sulfonamido)phenyl)butanoate] | 59.25 ± 0.42 µM | 16.9 ± 1.01 µM | 7.34 ± 1.32 µM | 36.6 ± 1.59 µM | 97.3 ± 1.41 µM | > 100 µM | 
6 | COc1cc([C@@H]2c3cc4c(cc3[C@H](OC(=O)CCCc3ccc(NS(=O)(=O)c5ccc([N+](=O)[O-])cc5)cc3)[C@H]3COC(=O)[C@H]23)OCO4)cc(OC)c1OC [Compound E14, (5R,5aR,8aR,9R)-8-oxo-9-(3,4,5-trimethoxyphenyl)-5,5a,6,8,8a,9-hexahydrofuro [3′,4′:6,7]naphtho[2,3-d][1,3]dioxol-5-yl4-(4-((4-nitrophenyl)sulfonamido)phenyl)butanoate] | 59.9 ± 1.71 µM | 26.8 ± 0.63 µM | 11 ± 2.51 µM | 29.4 ± 2.54 µM | > 100 µM | > 100 µM | 
7 | COc1cc([C@@H]2c3cc4c(cc3[C@H](OC(=O)CCCc3ccc(NS(=O)(=O)c5ccc(Br)cc5)cc3)[C@H]3COC(=O)[C@H]23)OCO4)cc(OC)c1OC [Compound E4, (5R,5aR,8aR,9R)-8-oxo-9-(3,4,5-trimethoxyphenyl)-5,5a,6,8,8a,9-hexahydrofuro [3′,4′:6,7]naphtho[2,3-d][1,3]dioxol-5-yl4-(4-((4-bromophenyl)sulfonamido)phenyl)butanoate] | 70.91 ± 0.47 µM | 18.4 ± 0.22 µM | 2.57 ± 0.98 µM | 17.4 ± 0.95 µM | > 100 µM | > 100 µM | 

Second part, led by results:

Row | IC50 [1] | IC50 [2] | IC50 [3] | IC50 [4] | SMILES | IC50 [5] | IC50 [6] | pPI3K/PI3K and pAkt/Akt ratio [7]
8 | 21.2 ± 0.52 µM | 51.8 ± 1.27 µM | 19.5 ± 1.09 µM | 29.18 ± 0.29 µM | COc1cc([C@@H]2c3cc4c(cc3[C@H](OC(=O)CCCc3ccc(NS(=O)(=O)c5ccc(C(F)(F)F)cc5)cc3)[C@H]3COC(=O)[C@H]23)OCO4)cc(OC)c1OC [Compound E8, (5R,5aR,8aR,9R)-8-oxo-9-(3,4,5-trimethoxyphenyl)-5,5a,6,8,8a,9-hexahydrofuro [3′,4′:6,7]naphtho[2,3-d][1,3]dioxol-5-yl4-(4-((4-(trifluoromethyl)phenyl)sulfonamido)phenyl)butanoate] | > 100 µM | > 100 µM | 
9 | 18.7 ± 0.95 µM | 39.2 ± 0.56 µM | 17.8 ± 1.11 µM | 11 ± 0.47 µM | CCCc1ccc(S(=O)(=O)Nc2ccc(CCCC(=O)O[C@H]3c4cc5c(cc4[C@@H](c4cc(OC)c(OC)c(OC)c4)[C@H]4C(=O)OC[C@@H]43)OCO5)cc2)cc1 [Compound E3, (5R,5aR,8aR,9R)-8-oxo-9-(3,4,5-trimethoxyphenyl)-5,5a,6,8,8a,9-hexahydrofuro [3′,4′:6,7]naphtho[2,3-d][1,3]dioxol-5-yl4-(4-((4-propylphenyl)sulfonamido)phenyl)butanoate] | 73.6 ± 1.35 µM | > 100 µM | 
10 | 18.9 ± 0.81 µM | 13.6 ± 0.71 µM | 20.2 ± 0.79 µM | > 100 µM | COc1cc([C@@H]2c3cc4c(cc3[C@H](OC(=O)CCCc3ccc(NS(=O)(=O)c5ccccc5F)cc3)[C@H]3COC(=O)[C@H]23)OCO4)cc(OC)c1OC [Compound E7, (5R,5aR,8aR,9R)-8-oxo-9-(3,4,5-trimethoxyphenyl)-5,5a,6,8,8a,9-hexahydrofuro [3′,4′:6,7]naphtho[2,3-d][1,3]dioxol-5-yl4-(4-((2-fluorophenyl)sulfonamido)phenyl)butanoate] | > 100 µM | > 100 µM | 
11 | 25.9 ± 1.34 µM | 12.7 ± 0.69 µM | 1.08 ± 0.32 µM | 6.07 ± 0.25 µM | COc1cc([C@@H]2c3cc4c(cc3[C@H](OC(=O)CCCc3ccc(NS(=O)(=O)c5cccc(F)c5)cc3)[C@H]3COC(=O)[C@H]23)OCO4)cc(OC)c1OC [Compound E6, (5R,5aR,8aR,9R)-8-oxo-9-(3,4,5-trimethoxyphenyl)-5,5a,6,8,8a,9-hexahydrofuro [3′,4′:6,7]naphtho[2,3-d][1,3]dioxol-5-yl4-(4-((3-fluorophenyl)sulfonamido)phenyl)butanoate] | 94.3 ± 2.66 µM | > 100 µM | 
12 | 8.07 ± 0.63 µM | 46.7 ± 2.04 µM | 27.8 ± 1.51 µM | 10.5 ± 2.08 µM | COc1cc([C@@H]2c3cc4c(cc3[C@H](OC(=O)CCCc3ccc(NS(=O)(=O)c5ccccc5[N+](=O)[O-])cc3)[C@H]3COC(=O)[C@H]23)OCO4)cc(OC)c1OC [Compound E11, (5R,5aR,8aR,9R)-8-oxo-9-(3,4,5-trimethoxyphenyl)-5,5a,6,8,8a,9-hexahydrofuro [3′,4′:6,7]naphtho[2,3-d][1,3]dioxol-5-yl4-(4-((2-nitrophenyl)sulfonamido)phenyl)butanoate] | > 100 µM | > 100 µM | 
13 | 25 ± 1.11 µM | > 100 µM | 2.73 ± 0.36 µM | 22.9 ± 1.33 µM | COc1cc([C@@H]2c3cc4c(cc3[C@H](OC(=O)CCCc3ccc(NS(=O)(=O)c5ccccc5)cc3)[C@H]3COC(=O)[C@H]23)OCO4)cc(OC)c1OC [Compound E1, (5R,5aR,8aR,9R)-8-oxo-9-(3,4,5-trimethoxyphenyl)-5,5a,6,8,8a,9-hexahydrofuro [3′,4′:6,7]naphtho[2,3-d][1,3]dioxol-5-yl 4-(4-(phenylsulfonamido)phenyl)butanoate] | 83.6 ± 1.85 µM | > 100 µM | 
14 | 8.4 ± 0.79 µM | 27.5 ± 2.54 µM | 0.95 ± 0.22 µM | 7.28 ± 0.96 µM | COc1cc([C@@H]2c3cc4c(cc3[C@H](OC(=O)CCCc3ccc(NS(=O)(=O)c5c(F)cccc5F)cc3)[C@H]3COC(=O)[C@H]23)OCO4)cc(OC)c1OC [Compound E10, (5R,5aR,8aR,9R)-8-oxo-9-(3,4,5-trimethoxyphenyl)-5,5a,6,8,8a,9-hexahydrofuro [3′,4′:6,7]naphtho[2,3-d][1,3]dioxol-5-yl4-(4-((2,6-difluorophenyl)sulfonamido)phenyl)butanoate] | > 100 µM | > 100 µM | 
15 | 4.97 ± 0.53 µM | 62 ± 1.58 µM | 0.55 ± 0.17 µM | 9.27 ± 0.74 µM | COc1cc([C@@H]2c3cc4c(cc3[C@H](OC(=O)CCCc3ccc(NS(=O)(=O)c5ccc(F)cc5F)cc3)[C@H]3COC(=O)[C@H]23)OCO4)cc(OC)c1OC [Compound E9, (5R,5aR,8aR,9R)-8-oxo-9-(3,4,5-trimethoxyphenyl)-5,5a,6,8,8a,9-hexahydrofuro [3′,4′:6,7]naphtho[2,3-d][1,3]dioxol-5-yl4-(4-((2,4-difluorophenyl)sulfonamido)phenyl)butanoate] | 99.3 ± 3.53 µM | > 100 µM | 
